Experimental data as given in ChEMBL document CHEMBL1145990, “Synthesis and in vitro antitumor activity of phenanthrolin-7-one derivatives, analogues of the marine pyridoacridine alkaloids ascididemin and meridine: structure-activity relationship” (J Med Chem, 2003).

How the values were obtained:
[1] = tested on: MCF7; assay: In vitro antitumor effects against human MCF-7 cell lines.; format: functional, cell-based
Method in brief: (§1)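 Cells grown at 37°C in sealed dishes in MEM with 5% FCS, seeded at 40000 cells/mL and allowed 24 h to plate. Six concentrations from 10 µM to 0.1 nM were tested. Growth was read by MTT reduction to formazan at 570 nm (630 nm reference), in sextuplicate. IC50 is the concentration giving 50% growth inhibition versus control, as the mean of three independent assays.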

[2] = tested on: SW1088; assay: In vitro antitumor effects against human SW 1088 cell lines.; format: functional, cell-based
[3] = tested on: U373 MG; assay: In vitro antitumor effects against human U-373MG cell lines.; format: functional, cell-based, U-373MG ATCC; method in brief: as §1
[4] = tested on: A-427; assay: In vitro antitumor effects against human A-427 cell lines.; format: functional, cell-based; method in brief: as §1
[5] = tested on: HCT-15; assay: In vitro antitumor effects against human HCT-15 cell lines.; format: functional, cell-based; method in brief: as §1
[6] = tested on: PC-3; assay: In vitro antitumor effects against human PC-3 cell lines.; format: functional, cell-based; method in brief: as §1
[7] = tested on: U-87 MG; assay: In vitro antitumor effects against human U87MG cell lines.; format: functional, cell-based, U-87MG ATCC; method in brief: as §1
[8] = tested on: A549; assay: In vitro antitumor effects against human A-549 cell lines.; format: functional, cell-based; method in brief: as §1
[9] = tested on: J82; assay: In vitro antitumor effects against human J82 cell lines.; format: functional, cell-based; method in brief: as §1
[10] = tested on: Mus musculus; assay: Maximum tolerated dose following single i.p. injection to B6D2F1/jico mice.; format: functional
Method in brief: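 Healthy non-tumour-bearing B6D2F1 mice given one acute intraperitoneal dose at 5, 10, 20, 40, 80 or 160 mg/kg. Three mice per dose group. Survival and body weight recorded for up to 28 days after injection. MTD taken as the highest dose tolerable acutely.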

[11] = tested on: LoVo; assay: In vitro antitumor effects against human LoVo cell lines.; format: functional, cell-based; method in brief: as §1
[12] = tested on: T47D; assay: In vitro antitumor effects against human T-47D cell lines.; format: functional, cell-based; method in brief: as §1
[13] = tested on: T-24; assay: In vitro antitumor effects against human T24 cell lines.; format: functional, cell-based; method in brief: as §1

Row | SMILES | IC50 [1] [µM] | IC50 [2] [µM] | IC50 [3] [µM] | IC50 [4] [µM] | IC50 [5] [µM] | IC50 [6] [µM] | IC50 [7] [µM] | IC50 [8] [µM] | IC50 [9] [µM] | MTD [10] [mg/kg] | IC50 [11] [µM] | IC50 [12] [µM] | IC50 [13] [µM]
1 | COc1cnc2c3c(nccc13)-c1c(N(C)C)ccnc1C2=O | 4 | 6 | 5 | 3 | 3 | 6 | 3 | 3 | 6 | >160 | 3 | 4 | 5
2 | COc1ccc2c(n1)-c1nccc3ccnc(c13)C2=O | 5 | 5 | 5 | 6 | 6 | 6 | 6 | 9 | 5 | >160 | > 10 | 6 | 5
3 | COc1cnc2c3c(nccc13)-c1ncccc1C2=O | 0.4 | 0.3 | 0.6 | 0.5 | 0.7 | 0.5 | 0.3 | 0.5 | 4 | >160 | 5 | 7 | 0.5
4 | COc1ccc2c(n1)C(=O)c1ncc(OC)c3ccnc-2c13 | 0.5 | 0.5 | 0.8 | 0.5 | 0.6 | 1 | 0.7 | 0.8 | 8 | >160 | 0.6 | 1 | 0.6
5 | CN(C)c1cc(Cl)nc2c1-c1nccc3ccnc(c13)C2=O | 6 | 5 | 6 | 6 | 5 | > 10 | 6 | > 10 | 5 | 40 | 5 | 4 | 6
6 | COc1ccnc2c1-c1nccc3c(OC)cnc(c13)C2=O | 0.03 | 0.008 | 0.007 | 0.006 | 0.04 | 0.04 | 0.008 | 0.005 | 0.2 | 20 | 0.008 | 0.06 | 0.009
7 | CN(C)c1ccnc2c1-c1nccc3ccnc(c13)C2=O | 0.9 | 5 | 1 | 0.9 | 2 | 4 | 2 | 1 | 4 | 10 | 2 | 4 | 1
8 | COc1cnc2c3c(nccc13)-c1cccnc1C2=O | 0.06 | 0.08 | 0.07 | 0.07 | 0.09 | 0.08 | 0.05 | 0.05 | 0.8 | >160 | 0.7 | 6 | 0.06
9 | O=C1c2nccc(O)c2-c2nccc3ccnc1c23 | 5 | 6 | 6 | 6 | 6 | > 10 | 8 | 6 | 6 | 10 | 5 | 6 | 8
10 | COc1ccnc2c1-c1nccc3ccnc(c13)C2=O | 0.2 | 2 | 0.1 | 0.07 | 0.1 | 0.9 | 0.1 | 0.3 | 2 | 5 | 0.3 | 3 | 0.3
11 | COc1ccc2c(n1)C(=O)c1nccc3ccnc-2c13 | 5 | 5 | 6 | 6 | 6 | 6 | 6 | 9 | 5 | 40 | 5 | 6 | 6
12 | COc1cc(OC)c2c(n1)C(=O)c1nccc3ccnc-2c13 | 5 | 5 | 6 | 5 | 5 | 6 | 5 | 6 | 5 | 40 | 4 | 5 | 6
13 | O=C1c2cccnc2-c2nccc3ccnc1c23 | 0.2 | 4 | 0.8 | 7 | 0.9 | 5 | 0.5 | 0.8 | 5 | 10 | 2 | 0.7 | 0.3
14 | O=C1c2ncccc2-c2nccc3ccnc1c23 | 0.6 | 5 | 4 | 0.7 | 0.6 | 0.9 | 6 | 3 | 5 | 10 | 2 | 0.8 | 0.8
15 | COc1ccnc2c1C(=O)c1ncc(OC)c3ccnc-2c13 | 2 | 3 | 2 | 0.8 | 3 | 0.8 | 0.8 | 5 | 5 | 80 | 0.8 | 5 | 2
16 | COc1ccnc2c1C(=O)c1nccc3ccnc-2c13 | 0.6 | 0.9 | 0.8 | 0.8 | 0.8 | 0.6 | 4 | 0.8 | 3 | 10 | 0.9 | 0.4 | 0.7
17 | O=C1c2c(Cl)ccnc2-c2nccc3ccnc1c23 | 0.6 | 4 | 4 | 0.7 | 1 | 5 | 0.8 | 0.8 | 4 | 20 | 1 | 1 | 3
